Experimental data taken from ChEMBL document CHEMBL1145963, “Identification, synthesis, and activity of novel blockers of the voltage-gated potassium channel Kv1.5” (J Med Chem, 2003).
“And” between values parts separate entries of the source, which are not always exact repeats. Equal entries are not always repeated.

Target: T1, Potassium voltage-gated channel subfamily A member 5 (Homo sapiens, UniProt P22460)
Experiment: Inhibition of human voltage-gated potassium channel subunit Kv1.5 expressed in Xenopus oocytes
Type: cell-based, Oocyte
Conditions: not given
In short: (§1)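 Compounds came from a 10 mM DMSO stock diluted into ND96. Read-out was percent inhibition of the compound-free control current. For IC50, 3–4 concentrations were each tested at least twice and fitted with a variable-slope Hill equation.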

T1 sequence (P22460 whole entry): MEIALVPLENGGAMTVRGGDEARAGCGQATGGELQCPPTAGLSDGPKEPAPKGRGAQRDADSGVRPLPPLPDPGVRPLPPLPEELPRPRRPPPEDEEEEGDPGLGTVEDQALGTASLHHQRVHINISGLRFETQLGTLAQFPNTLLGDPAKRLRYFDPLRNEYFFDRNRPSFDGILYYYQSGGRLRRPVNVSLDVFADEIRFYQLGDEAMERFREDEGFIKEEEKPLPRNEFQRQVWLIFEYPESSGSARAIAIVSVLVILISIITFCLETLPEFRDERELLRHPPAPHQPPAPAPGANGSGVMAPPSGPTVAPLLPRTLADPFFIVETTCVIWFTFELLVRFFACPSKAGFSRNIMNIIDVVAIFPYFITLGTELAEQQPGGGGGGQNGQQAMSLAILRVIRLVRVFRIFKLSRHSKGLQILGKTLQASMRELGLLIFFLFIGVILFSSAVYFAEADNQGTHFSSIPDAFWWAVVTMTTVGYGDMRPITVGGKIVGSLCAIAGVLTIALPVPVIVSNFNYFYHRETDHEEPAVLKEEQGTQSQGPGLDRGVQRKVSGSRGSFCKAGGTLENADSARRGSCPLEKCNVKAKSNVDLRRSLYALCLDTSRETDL

With CN(C)CC(C)(C)CNC(=O)c1ccccc1-c1ccccc1CNC(=O)OCc1ccccc1 as the compound, how does the IC50 read?
Its IC50 is 2.2 µM.

For CC(C)CCNC(=O)c1ccccc1-c1ccccc1CNCCc1ccccc1, which IC50 is on record?
Its IC50 is 4 µM.

How did the IC50 turn out when O=C(NC1CCCCC1)c1cccc2cccc(NS(=O)(=O)c3ccc(Cl)cc3)c12 was run?
Its IC50 is 9.5 µM.

Which IC50 does the source give for Cc1cccc(CNC(=O)OCc2ccccc2)c1-c1c(C)cccc1C(=O)NCCC(C)C here?
Its IC50 is 1 µM and 1.3 µM.

With O=C(NCc1ccccc1-c1ccccc1C(=O)NCc1ccc(F)cc1F)OCc1ccccc1 as the compound, how does the IC50 read?
Its IC50 is 1.2 µM.

CC(C)CCNC(=O)c1ccncc1-c1ccccc1CNC(=O)OCc1ccccc1 was tested. Which IC50 did it give?
The IC50 was 12 µM.

For C[C@@H](CC(=O)NCc1ccccc1-c1ccccc1C(=O)NCCc1ccccn1)c1ccccc1, which IC50 is on record?
Its IC50 is 1 µM.

Which IC50 does the source give for CC(C)CCNC(=O)c1cccnc1-c1ccccc1CNC(=O)OCc1ccccc1 here?
Its IC50 is 7.8 µM.

For CC(C)CCNC(=O)c1ccccc1-c1ccncc1CNC(=O)OCc1ccccc1, which IC50 is on record?
Its IC50 is 7 µM.

For Cc1cccc(CNC(=O)OCc2ccccc2)c1-c1c(C)cccc1C(=O)NCCc1ccccn1, which IC50 is on record?
The IC50 was 1.7 µM.

Target: T1, Potassium voltage-gated channel subfamily A member 5
Experiment: Inhibition of human voltage-gated potassium channel subunit Kv1.5 expressed in Xenopus oocytes at 10 uM
Type: cell-based
Conditions: Oocyte
In short: as §1, with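 “Human Kv1.5 cRNA (0.2–0.5 ng) was injected into Xenopus oocytes kept at 18 °C. […] Compounds” for “Compounds”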

For COc1ccc(S(=O)(=O)NC(=O)NCc2ccccc2-c2ccccc2C(=O)NCc2ccc(F)cc2F)cc1, which inhibition is on record?
The inhibition was 7%.

Which inhibition does the source give for CC(C)CCOC(=O)c1ccccc1-c1ccccc1CNC(=O)OCc1ccccc1 here?
Its inhibition is 8%.

Target: hERG (KCNH2) (Homo sapiens, UniProt Q12809)
Experiment: Inhibition of human Potassium channel HERG expressed in Xenopus oocytes at 10 uM
Type: cell-based, Oocyte
Conditions: Xenopus oocytes expressing human hERG

hERG (KCNH2), sequence (Q12809 whole entry): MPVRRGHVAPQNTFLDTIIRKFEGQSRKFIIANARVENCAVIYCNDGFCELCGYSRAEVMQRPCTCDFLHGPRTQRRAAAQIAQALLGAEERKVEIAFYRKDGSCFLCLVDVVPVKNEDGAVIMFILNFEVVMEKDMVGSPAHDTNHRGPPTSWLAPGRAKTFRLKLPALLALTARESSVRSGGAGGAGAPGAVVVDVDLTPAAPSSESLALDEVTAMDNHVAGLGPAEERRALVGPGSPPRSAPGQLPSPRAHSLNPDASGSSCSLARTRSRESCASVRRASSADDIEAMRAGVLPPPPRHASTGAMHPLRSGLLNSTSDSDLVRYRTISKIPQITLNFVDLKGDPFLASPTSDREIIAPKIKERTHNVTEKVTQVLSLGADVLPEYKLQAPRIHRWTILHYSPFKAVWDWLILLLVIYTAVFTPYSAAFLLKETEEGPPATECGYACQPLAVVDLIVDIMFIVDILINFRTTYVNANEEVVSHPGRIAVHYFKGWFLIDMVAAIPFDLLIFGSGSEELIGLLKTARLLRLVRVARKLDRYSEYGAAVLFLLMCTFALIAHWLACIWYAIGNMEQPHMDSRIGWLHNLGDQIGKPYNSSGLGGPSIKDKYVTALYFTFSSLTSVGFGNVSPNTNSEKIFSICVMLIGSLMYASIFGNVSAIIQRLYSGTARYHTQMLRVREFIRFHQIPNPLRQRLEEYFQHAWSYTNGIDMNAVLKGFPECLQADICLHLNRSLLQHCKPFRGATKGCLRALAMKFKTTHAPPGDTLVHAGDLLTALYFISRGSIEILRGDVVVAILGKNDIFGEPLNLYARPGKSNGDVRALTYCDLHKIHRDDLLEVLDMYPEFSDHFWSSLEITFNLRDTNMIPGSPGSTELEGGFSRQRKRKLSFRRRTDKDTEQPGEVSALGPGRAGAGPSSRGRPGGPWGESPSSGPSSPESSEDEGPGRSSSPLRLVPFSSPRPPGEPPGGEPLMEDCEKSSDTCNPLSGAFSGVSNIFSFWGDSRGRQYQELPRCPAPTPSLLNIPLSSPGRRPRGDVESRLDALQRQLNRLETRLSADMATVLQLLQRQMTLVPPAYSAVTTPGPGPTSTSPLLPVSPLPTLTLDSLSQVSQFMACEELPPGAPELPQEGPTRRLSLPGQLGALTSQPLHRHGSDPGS

With O=C(NCc1ccccc1-c1ccccc1C(=O)NCCc1ccccn1)OCc1ccccc1 as the compound, how does the inhibition at 10 µM read?
The inhibition at 10 µM was 7%.

With C[C@H](OC(=O)NCc1ccccc1-c1ccccc1C(=O)NCCc1ccccn1)c1ccccc1 as the compound, how does the inhibition at 10 µM read?
Its inhibition at 10 µM is 11%.

Target: Potassium voltage-gated channel subfamily A member 3 (Homo sapiens, UniProt P22001)
Experiment: Inhibition of human voltage-gated potassium channel subunit Kv1.3 expressed in Xenopus oocytes
Type: cell-based, Oocyte
Conditions: not given
In short: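 Kv1.3 was expressed in Xenopus oocytes and recorded by two-microelectrode voltage clamp, handled like the Kv1.5 assay. Compounds were diluted from a 10 mM DMSO stock into ND96 superfusate. Percent inhibition of the control current at 3–4 concentrations was fitted with a variable-slope dose–response equation to give IC50.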

Potassium voltage-gated channel subfamily A member 3, sequence (P22001 whole entry): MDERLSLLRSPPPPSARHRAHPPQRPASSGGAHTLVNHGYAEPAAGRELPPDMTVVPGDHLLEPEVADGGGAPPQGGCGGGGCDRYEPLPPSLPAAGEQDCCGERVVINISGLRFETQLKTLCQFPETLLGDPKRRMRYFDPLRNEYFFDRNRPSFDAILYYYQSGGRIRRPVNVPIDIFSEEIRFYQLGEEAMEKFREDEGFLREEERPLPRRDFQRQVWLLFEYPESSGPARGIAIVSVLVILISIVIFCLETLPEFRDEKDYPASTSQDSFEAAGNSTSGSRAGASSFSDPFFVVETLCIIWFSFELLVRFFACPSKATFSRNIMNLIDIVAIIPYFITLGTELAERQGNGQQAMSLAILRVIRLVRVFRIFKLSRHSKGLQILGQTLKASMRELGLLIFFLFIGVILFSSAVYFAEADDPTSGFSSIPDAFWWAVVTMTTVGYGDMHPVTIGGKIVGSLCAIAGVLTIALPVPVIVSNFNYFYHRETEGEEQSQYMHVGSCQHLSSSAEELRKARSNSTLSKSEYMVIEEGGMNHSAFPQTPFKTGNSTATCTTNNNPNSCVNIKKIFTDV

How did the IC50 turn out when O=C(NCc1ccccc1-c1ccccc1C(=O)NCCc1ccccn1)OCc1ccccc1 was run?
Its IC50 is 2.3 µM.

C[C@H](OC(=O)NCc1ccccc1-c1ccccc1C(=O)NCCc1ccccn1)c1ccccc1 was tested. Which IC50 did it give?
The IC50 was 0.5 µM.
